This is an account of results in ChEMBL document CHEMBL1122142, “Synthesis and antiinflammatory activity of hexahydrothiopyrano[4,3-c]pyrazoles and related analogues” (J Med Chem, 1982).

Where only a bound is given, the exact number is not on record here.

Data set [1] deals with Cavia porcellus. The experiment in a line: Tested in delayed hypersensitivity skin reaction (DHSR) after subcutaneous administration, activity reported as percent inhibition of erythema/induration of lesion; 14/42. It is filed as functional.
The nature of data set [2]: Acute toxicity as LD50 value was determined in mice administered intraperitoneally. It is filed as organism-based. Conditions: mouse, in vivo, ip.
Data set [3] is filed under the species Mus musculus. The experiment in a line: The compound was evaluated for the mouse active Arthus (MAA) reaction activity expressed as inhibitory dose. It is filed as functional. Conditions: read-out: ID50 (the source's name). In outline:
(§1)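 CD-1 mice were sensitized ip with a 1:1 Freund's complete adjuvant emulsion containing BSA in saline, 5 weeks before challenge. Compound was suspended in 1% Na CMC in pyrogen-free saline and given as one ip or oral dose 1 h before skin challenge with BSA. Screening doses were 150 mg/kg ip and 300 mg/kg po, with some at 75 or 50 mg/kg ip. Lesions were excised 3.5 h after challenge and weighed against controls.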

For data set [4], the system named is Mus musculus. The experiment in a line: Mouse active Arthus (MAA) reaction activity was determined for an ip dose of 150 mg/kg in mouse. It is filed as functional. Conditions: route intraperitoneal.
A short description of data set [5]: Therapeutic ratio was determined for intraperitoneal administration. It is filed as ADME. Conditions: ip; read-out: TR.
The subject of data set [6] is Cavia porcellus. The experiment in a line: Tested in delayed hypersensitivity skin reaction (DHSR) after subcutaneous administration, activity reported as percent inhibition of erythema/induration of lesion; 24/41. It is filed as functional. In outline:
(§2)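 Male Hartley guinea pigs were sensitized with Mycobacterium tuberculosis in Freund's incomplete adjuvant, injected into each hind footpad and subcutaneously at the neck. After 3 weeks, 1.2 μg PPD was given intradermally. Compound in sesame oil was given sc, 3 animals per group, 30 min before and 5 h after PPD; screening dose 50 mg/kg.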

The nature of data set [7]: Acute toxicity as LD50 value was determined in mice administered orally. It is filed as organism-based. Conditions: mouse, in vivo, po.
The test system of data set [8] is Mus musculus. The experiment in a line: The compound was evaluated for the mouse active Arthus (MAA) reaction activity expressed as inhibitory dose after ip administration. It is filed as functional. Conditions: read-out: ID50 (the source's name). The procedure, abridged: as §1
Data set [9] has as its system Mus musculus. In words: The compound was evaluated for the mouse active Arthus (MAA) reaction activity expressed as inhibitory dose after oral administration. It is filed as functional. Conditions: read-out: ID50 (the source's name). The procedure, abridged: as §1
Data set [10] has as its system Mus musculus. In words: Inhibition of Mouse active Arthus (MAA) reaction activity was determined for peroral dose of 300 mg/kg in mouse; 41-60%. It is filed as functional. Conditions: route oral.
The nature of data set [11]: Therapeutic ratio was determined for peroral administration. Conditions: po; read-out: TR.
Data set [12] deals with Cavia porcellus. In words: Tested in delayed hypersensitivity skin reaction (DHSR) after subcutaneous administration, activity reported as percent inhibition of erythema/induration of lesion; 16/52. It is filed as functional.
Data set [13] deals with Mus musculus. The experiment in a line: Inhibition of Mouse active Arthus (MAA) reaction activity was determined for peroral dose of 300 mg/kg in mouse; 31-40%. It is filed as functional. Conditions: route oral.
Data set [14] deals with Mus musculus. In words: Inhibition of Mouse Active Arthus reaction following 150 mg/Kg i.p.; 41-60% inhibition. Conditions: Mus musculus, ip. It is filed as functional.
The test system of data set [15] is Cavia porcellus. In words: Tested in delayed hypersensitivity skin reaction (DHSR) after subcutaneous administration, activity reported as percent inhibition of erythema/induration of lesion; 9/32. It is filed as functional. In outline: as §2
In data set [16] the test system is Mus musculus. In words: The compound was evaluated for the mouse active Arthus (MAA) reaction activity for an ip screening dose of 50 mg/kg. It is filed as functional. Conditions: route intraperitoneal. The procedure, abridged:
as §1

Data set [17] relates to Cavia porcellus. The experiment in a line: Tested in delayed hypersensitivity skin reaction (DHSR) after subcutaneous administration, activity reported as percent inhibition of erythema/induration of lesion; 12/45. It is filed as functional.
Data set [18] deals with Mus musculus. The experiment in a line: Inhibition of Mouse active Arthus (MAA) reaction activity was determined for peroral dose of 300 mg/kg in mouse. It is filed as functional. Conditions: route oral.
For data set [19], the system named is Cavia porcellus. The experiment in a line: Tested in delayed hypersensitivity skin reaction (DHSR) after subcutaneous administration, activity reported as percent inhibition of erythema/induration of lesion; 4/6. It is filed as functional. The procedure, abridged:
as §2

The subject of data set [20] is Mus musculus. The experiment in a line: Inhibition of Mouse active Arthus (MAA) reaction activity was determined for an ip dose of 150 mg/kg in mouse; 21-30%. It is filed as functional. Conditions: route intraperitoneal.
Data set [21] deals with Cavia porcellus. In words: Tested in delayed hypersensitivity skin reaction (DHSR) after subcutaneous administration, activity reported as percent inhibition of erythema/induration of lesion; 15/42. It is filed as functional.
For data set [22], the system named is Mus musculus. The experiment in a line: The compound was evaluated for the mouse active Arthus (MAA) reaction activity for an ip dose of 150 mg/kg in mouse; 31-40%. It is filed as functional. Conditions: route intraperitoneal. The procedure, abridged: as §1
The subject of data set [23] is Cavia porcellus. In words: Tested in delayed hypersensitivity skin reaction (DHSR) after subcutaneous administration, activity reported as percent inhibition of erythema/induration of lesion; 14/11. It is filed as functional.
Data set [24] concerns Cavia porcellus. In words: Tested in delayed hypersensitivity skin reaction (DHSR) after subcutaneous administration, activity reported as percent inhibition of erythema/induration of lesion; 0/8. It is filed as functional.
A short description of data set [25]: The acute toxicity as LD50 value was determined in mice for intraperitoneally administration. Conditions: mouse, in vivo, ip. It is filed as organism-based.
For data set [26], the system named is Mus musculus. The experiment in a line: Mouse active Arthus (MAA) reaction activity was determined for an oral dose of 300 mg/kg administration in mouse; 21-30%. It is filed as functional.
The test system of data set [27] is Rattus norvegicus. In words: Carrageenan-induced edema was determined after intraperitoneal administration. Conditions: ip, read-out: ID50 (the source's name).
Data set [28] relates to Rattus norvegicus. In words: Carrageenan-induced edema was determined after oral administration of a dose of. Conditions: read-out: ID50 (the source's name). Background: In the carrageenan paw model, swelling and tenderness develop within hours.
For data set [29], the system named is Rattus norvegicus. The experiment in a line: Adjuvant-induced arthritis was determined for a dose of 75 mg/kg oral administration.
Data set [30] relates to Rattus norvegicus. In words: Adjuvant-induced arthritis was determined for a dose of 150 mg/kg administered orally. Conditions: po.
Data set [31] deals with Rattus norvegicus. The experiment in a line: Adjuvant-induced arthritis was determined for a dose of 75 mg/kg intraperitoneal administration. Conditions: ip.
For data set [32], the system named is Rattus norvegicus. In words: Adjuvant-induced arthritis was determined for a dose of 150 mg/kg administered intraperitoneally. Conditions: ip.
In data set [33] the test system is Cavia porcellus. In words: Delayed hypersensitivity skin reaction (DHSR) activity was determined after a dose of 50 mg/kg; 6/15.
Data set [34] relates to Cavia porcellus. The experiment in a line: The compound was evaluated for the delayed hypersensitivity skin reaction (DHSR) activity after subcutaneous administration; 23/37.
Data set [35] relates to Cavia porcellus. The experiment in a line: Tested in delayed hypersensitivity skin reaction (DHSR) after subcutaneous administration, activity reported as percent inhibition of erythema/induration of lesion; 24/32. It is filed as functional. In outline: as §2
Data set [36] has as its system Cavia porcellus. In words: Tested in delayed hypersensitivity skin reaction (DHSR) after subcutaneous administration, activity reported as percent inhibition of erythema/induration of lesion; 4/0. It is filed as functional. In outline:
as §2

Broadly, the LD50 is the dose expected to kill half of the subjects tested. Lower therefore signals greater toxicity. One may read the inhibition in vivo as the drop in the measured response relative to a control, in per cent. For the compound `Cc1ccccc1/C=C1\CS(=O)(=O)CC2C1=NN(CCCN1CCN(C)CC1)C2c1ccccc1C.O=C(O)/C=C\C(=O)O` (configuration not stated), the Activity in the data set with Cavia porcellus [1] was 14. The same compound yielded an LD50 in [2] of 130 mg/kg. For the same compound, in the data set filed under Mus musculus [3], the ED50 was less than 37.5 mg/kg. In the data set on Mus musculus [4], this compound had an inhibition in vivo at 150 mg/kg of more than 60%. The selectivity ratio in data set [5] is less than 3.5.

On to `Cc1ccccc1/C=C1\CSCC2C1=NN(CCCN1CCN(C)CC1)C2c1ccccc1C.O=C(O)/C=C\C(=O)O` (configuration not stated), for which the Activity in the data set on Cavia porcellus [6] amounted to 24. Also, the values for the LD50 in data set [2] and in [7] were 170 mg/kg and more than 1200 mg/kg, respectively. The ED50 turned out to be 30 mg/kg in the data set on Mus musculus [8] and 225 mg/kg with Mus musculus [9]. For the same compound, the inhibition in vivo at 300 mg/kg in the data set on Mus musculus [10] worked out at 41%. The same compound had an inhibition in vivo at 150 mg/kg with Mus musculus [4] of more than 60%. Besides, the selectivity ratio was 5.7 in data set [5] and more than 5.3 in data set [11].

`Cc1ccc(/C=C2\CSCC3C2=NN(CCCN2CCN(C)CC2)C3c2ccc(C)cc2)cc1.O=C(O)/C=C\C(=O)O` (configuration not stated) registered an Activity in the data set on Cavia porcellus [12] of 16. The ED50 with Mus musculus [8] came out at 58 mg/kg. Moreover, at 300 mg/kg the inhibition in vivo with Mus musculus [13] was 31%. In the data set on Mus musculus [14], this compound displayed an inhibition in vivo at 150 mg/kg of 41%.

On to `CN1CCN(CCCN2N=C3/C(=C/c4ccccc4)COCC3C2c2ccccc2)CC1.O=C(O)/C=C\C(=O)O` (configuration not stated), for which the Activity in the data set on Cavia porcellus [15] came out at 9. For the same compound, the inhibition in vivo at 50 mg/kg with Mus musculus [16] is more than 60%.

The compound `CCCN1N=C2/C(=C/c3ccc(OC)cc3)CSCC2C1c1ccc(OC)cc1` (configuration not stated) returned an Activity in the data set with Cavia porcellus [17] of 12. In the data set with Mus musculus [14], this compound showed an inhibition in vivo at 150 mg/kg of 41%. In addition, the inhibition in vivo at 300 mg/kg with Mus musculus [18] is less than 20%.

`OCCN1N=C2/C(=C/c3ccccc3)CSCC2C1c1ccccc1` (configuration not stated) displayed an Activity in the data set on Cavia porcellus [19] of 4. Moreover, the inhibition in vivo at 150 mg/kg in the data set with Mus musculus [20] was found to be 21%.

In turn, `CCCn1nc(-c2ccc(OC)cc2)c2c1/C(=C/c1ccc(OC)cc1)CSC2` gave an Activity with Cavia porcellus [21] of 15. Further, in the data set with Mus musculus [22], the inhibition in vivo at 150 mg/kg stood at 31%.

`Cc1ccc(/C=C2\CS(=O)(=O)CC3C2=NN(CC(F)(F)F)C3c2ccc(C)cc2)cc1` (configuration not stated): in the data set with Cavia porcellus [23], the Activity turned out to be 14. In addition, the inhibition in vivo at 150 mg/kg in the data set on Mus musculus [14] turned out to be 41%. Moreover, the inhibition in vivo at 300 mg/kg in the data set with Mus musculus [18] was less than 20%.

In the case of `O=S1(=O)C/C(=C\c2ccc(Cl)cc2)C2=NN(c3ccccc3)C(c3ccc(Cl)cc3)C2C1` (configuration not stated), the Activity with Cavia porcellus [24] amounted to 0.

For `CC(=O)N1N=C2/C(=C/c3cccc(C(F)(F)F)c3)CS(=O)(=O)CC2C1c1cccc(C(F)(F)F)c1` (configuration not stated), the LD50 in data set [2] is more than 3200 mg/kg; in [7] it was more than 7200 mg/kg; in data set [25], more than 4000 mg/kg. Moreover, the ED50 in the data set on Mus musculus [8] was 112 mg/kg; in the data set with Mus musculus [9], more than 600 mg/kg; in the data set on Rattus norvegicus [27], more than 150 mg/kg; in the data set with Rattus norvegicus [28], more than 200 mg/kg. Besides, the inhibition in vivo at 150 mg/kg in the data set on Mus musculus [14] turned out to be 41%; in the data set with Rattus norvegicus [30], 7%; in the data set with Rattus norvegicus [32] it was 31%. Also, 300 mg/kg produced 21% inhibition in vivo with Mus musculus [26]. In addition, the selectivity ratio in data set [5] came out at 24. The values for the inhibition in vivo at 75 mg/kg in the data set with Rattus norvegicus [29] and in the data set with Rattus norvegicus [31] were 0% and 22%, respectively. Besides, the Activity in the data set with Cavia porcellus [33] stood at 6.

In the case of `C(=C1/CSCC2C1=NNC2c1ccccc1)/c1ccccc1` (configuration not stated), the inhibition in vivo at 150 mg/kg with Mus musculus [14] amounted to 41%. In the data set on Cavia porcellus [34], this compound came in with an Activity of 23.

For `CCCN1N=C2/C(=C/c3ccc(Cl)cc3)CS(=O)(=O)CC2C1c1ccc(Cl)cc1` (configuration not stated), in the data set on Cavia porcellus [35], the Activity is listed as 24. In the data set on Mus musculus [14], this compound gave an inhibition in vivo at 150 mg/kg of 41%.

The compound `CN1N=C2/C(=C/c3cccc(C(F)(F)F)c3)CS(=O)(=O)CC2C1c1cccc(C(F)(F)F)c1` (configuration not stated) showed an Activity in the data set with Cavia porcellus [36] of 4. In the data set with Mus musculus [14], this compound displayed an inhibition in vivo at 150 mg/kg of 41%.
